Measured values: ChEMBL document CHEMBL1122037, “Use of adenine nucleotide derivatives to assess the potential of exo-active-site-directed reagents as species- or isozyme-specific enzyme inactivators. 4. Interactions of adenosine 5'-triphosphate derivatives with adenylate kinases from Escherichia coli and rat tissues” (J Med Chem, 1982)
Several values for one entry are separate records, joined by “and”; a condition that tells them apart may be missing. Equal values may be shown once.

Assays:
Escherichia coli [1] = assay: Ability to inhibit Escherichia coli adenylate kinase II, activity expressed as Maximum velocity; type: ADME; conditions: in vitro
Method in brief: (§1)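 Coupled spectrophotometric assay (pyruvate kinase/lactate dehydrogenase, NADH oxidation) in 0.1 M Tris-HCl pH 7.6 with 2 mM MgSO4, 0.12 M KCl, 0.31 mM PEP, 0.38 mM NADH and 0.25 mM AMP. Derivatives were added as 1:1 Mg complexes. KM was obtained from linear Lineweaver-Burk plots using five or more substrate levels spanning 0.5–4.0 × KM. Inhibition was typed as competitive or noncompetitive versus ATP.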

Rattus norvegicus [2] = organism: Rattus norvegicus; assay: Ability to inhibit rat adenylate kinase II, activity expressed as half-maximal velocity; type: ADME; conditions: in vitro; method in brief: as §1
Rattus norvegicus [3] = organism: Rattus norvegicus; assay: Ability to inhibit rat adenylate kinase III, activity expressed as half-maximal velocity; type: ADME; method in brief: as §1
Rattus norvegicus [4] = organism: Rattus norvegicus; assay: Ability to inhibit rat adenylate kinase II, activity expressed as Maximum velocity; type: ADME; method in brief: as §1
[5] = target: Adenylate kinase (Escherichia coli) (UniProt P69441); assay: Ability to inactivate adenylate kinase was determined, after exposing enzyme to mM levels of MgATP at pH 7.6
Rattus norvegicus [6] = organism: Rattus norvegicus; assay: Ability to inhibit rat adenylate kinase III, activity expressed as Maximum velocity; type: ADME; conditions: in vitro; method in brief: as §1
Rattus norvegicus [7] = organism: Rattus norvegicus; assay: Ability of the 1.42 mM compound to inactivate rat muscle adenylate kinase was determined, after exposing enzyme to 2.2 mM levels of ATP activity expressed as percent loss of inactivation
Method in brief: (§2)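 Rat muscle enzyme preincubated at 22 °C with the 1:1 Mg2+ complex of the derivative, alone or with added AMP or ATP. Aliquots were assayed at intervals in the coupled system containing 1 mM ATP, alongside controls lacking the derivative. Half-time of inactivation was taken from pseudo-first-order plots, or % activity loss at 5–6 h was reported.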

[8] = target: Adenylate kinase 2, mitochondrial (Rattus norvegicus) (UniProt P29410); assay: Ability to inhibit rat adenylate kinase II, […]
Method in brief: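 Rat adenylate kinase isozyme II. ATP derivatives were used as 1:1 Mg²⁺ complexes and varied against ATP as phosphate donor. Coupled PK/LDH NADH-oxidation spectrophotometric assay in 0.1 M Tris-HCl pH 7.6 with 2 mM MgSO₄, 0.12 M KCl, 0.31 mM PEP, 0.38 mM NADH and 0.25 mM AMP. Inhibition type was assigned as competitive or noncompetitive with respect to ATP from initial-velocity kinetics.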

Escherichia coli [9] = assay: Ability to inactivate Escherichia coli adenylate kinase after exposing enzyme to 0 mM levels of MgATP at concentration of 8.1 mM, pH 7.6
Method in brief: (§3)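 E. coli B enzyme, partially purified 27-fold (fraction IV), exposed 6 h at 22 °C, pH 7.6, to the Mg2+ 1:1 complex of the ATP derivative in the Tris/MgSO4/KCl reaction buffer, with or without MgATP. Aliquots withdrawn at intervals and assayed spectrophotometrically with 1 mM ATP. Activity was compared with controls lacking the derivative. Read-out is % inactivation after 6 h.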

Escherichia coli [10] = assay: Ability of 13.2 mM compound to inactivate Escherichia coli adenylate kinase was determined, after exposing enzyme to 0 mM levels of MgATP after 6 hr at 22 degree C; method in brief: as §3
[11] = target: T1, GTP:AMP phosphotransferase AK3, mitochondrial (Rattus norvegicus, UniProt P29411); assay: Ability to inhibit rat adenylate kinase III, activity expressed as Inhibition constant; Competitive inhibition; method in brief: as §1
Escherichia coli [12] = assay: Ability of 13.2 mM compound to inactivate Escherichia coli adenylate kinase was determined, after exposing enzyme to 10.7 mM levels of MgATP after 6 hr at 22 degree C; method in brief: as §3
[13] = target: Adenylate kinase (Escherichia coli) (UniProt P69441); assay: Ability of the 9 mM compound to inactivate adenylate kinase was determined, after exposing enzyme to 0 mM levels of MgATP in 6 h at 22 degree C
Escherichia coli [14] = assay: Ability to inhibit Escherichia coli adenylate kinase II activity expressed as Maximum velocity; type: ADME
Method in brief: (§4)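 E. coli B adenylate kinase, partially purified 27-fold (streptomycin, ammonium sulfate fractionation, DEAE-cellulose; fraction IV). ATP derivatives tested as 1:1 Mg²⁺ complexes as phosphate donor. Coupled PK/LDH NADH-oxidation spectrophotometric assay in 0.1 M Tris-HCl pH 7.6 with 2 mM MgSO₄, 0.12 M KCl, 0.31 mM PEP, 0.38 mM NADH and 0.25 mM AMP. Constants came from linear Lineweaver-Burk plots of initial velocity, using ≥5 substrate levels across 0.5–4.0 × KM.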

Escherichia coli [15] = assay: Ability to inhibit Escherichia coli adenylate kinase II activity expressed as half maximal velocity; type: ADME, organism-based; conditions: in vivo; method in brief: as §4
Escherichia coli [16] = assay: Ability to inactivate Escherichia coli adenylate kinase after exposing enzyme to 0 mM levels of MgATP at concentration of 13.5 mM, pH 7.6; method in brief: as §3
[17] = target: Adenylate kinase 2, mitochondrial (Rattus norvegicus, UniProt P29410); assay: Ability to inhibit rat adenylate kinase II, activity expressed as Inhibition constant; method in brief: as §1
Escherichia coli [18] = assay: Ability to inactivate Escherichia coli adenylate kinase after exposing enzyme to 0 mM levels of MgATP at concentration of 4.5mM, pH 7.6 for 6 h; type: functional; method in brief: as §3
Rattus norvegicus [19] = organism: Rattus norvegicus; assay: Ability of the 1.10 mM compound to inactivate rat muscle adenylate kinase was determined, after exposing enzyme to 2.2 mM levels of ATP activity expressed as percent loss of inactivation; method in brief: as §2
Escherichia coli [20] = assay: Ability inactivate Escherichia coli adenylate kinase was determined, after exposing enzyme to mM levels of MgATP at pH 7.6; method in brief: as §3
Escherichia coli [21] = assay: Ability to inactivate Escherichia coli adenylate kinase after exposing enzyme to 0 mM levels of MgATP at concentration of 11.8 mM, pH 7.6; method in brief: as §3
[22] = tested on: Adenylate kinase, muscle isozyme (Rattus norvegicus); assay: Ability of the 1.14 mM compound to inactivate rat muscle adenylate kinase was determined, after exposing enzyme to 0 mM levels of MgATP, activity expressed as percent loss of inactivation
[23] = target: T1, GTP:AMP phosphotransferase AK3, mitochondrial; assay: Ability to inhibit rat adenylate kinase III, activity expressed as Inhibition constant; method in brief: as §1
[24] = target: Adenylate kinase (Escherichia coli) (UniProt P69441); assay: Ability to inhibit Escherichia coli adenylate kinase II activity expressed as half maximal velocity
Rattus norvegicus [25] = organism: Rattus norvegicus; assay: Ability of to inactivate rat muscle adenylate kinase was determined activity expresses as Percent loss of inactivation; method in brief: as §2
Escherichia coli [26] = assay: Ability to inactivate adenylate kinase was determined, after exposing enzyme to mM levels of MgATP at pH 7.6 at a concentration of 26.0; method in brief: as §3
Escherichia coli [27] = assay: Ability to inactivate adenylate kinase was determined, after exposing enzyme to mM levels of MgATP at pH 7.6 at a concentration of 9.7; method in brief: as §3
Escherichia coli [28] = assay: Ability to inactivate adenylate kinase was determined, after exposing enzyme to mM levels of MgATP at pH 7.6 at a concentration of 9.9; method in brief: as §3
[29] = tested on: Adenylate kinase, muscle isozyme (Rattus norvegicus); assay: Ability of the 0.094 mM compound to inactivate rat muscle adenylate kinase was determined, after exposing enzyme to 1.4 mM levels of ATP activity expressed as % loss of inactivation

CC(=O)NCCCCCCNc1nc2c(N)ncnc2n1C1O[C@H](COP(=O)(O)OP(=O)(O)OP(=O)(O)O)[C@@H](O)[C@H]1O (stereo partly drawn)
Vmax (Escherichia coli [1]): 0%

O=C(CI)NCCCCCCCCNc1ncnc2c1ncn2[C@@H]1O[C@H](COP(=O)(O)OP(=O)(O)OP(=O)(O)O)[C@@H](O)[C@H]1O
Km (Rattus norvegicus [2]): 400 µM | Km (Rattus norvegicus [3]): 1100 µM | Vmax (Rattus norvegicus [4]): 5% | Inactivation [5]: 12% | Vmax (Rattus norvegicus [6]): 6%

O=C(CI)NCCCC(=O)NCCCCCCNc1ncnc2c1ncn2[C@@H]1O[C@H](COP(=O)(O)OP(=O)(O)OP(=O)(O)O)[C@@H](O)[C@H]1O
Loss of inactivation (Rattus norvegicus [7]): 0%

NC(=O)CI
Loss of inactivation [8]: 0%

O=C(CI)NCCCCCCC(=O)NCCCCCCNc1ncnc2c1ncn2[C@@H]1O[C@H](COP(=O)(O)OP(=O)(O)OP(=O)(O)O)[C@@H](O)[C@H]1O
Inactivation (Escherichia coli [9]): 4%

O=C(CI)NCCCCCNc1ncnc2c1ncn2[C@@H]1O[C@H](COP(=O)(O)OP(=O)(O)OP(=O)(O)O)[C@@H](O)[C@H]1O
Km (Rattus norvegicus [2]): 1000 µM | Inactivation (Escherichia coli [10]): 37% | Km (Rattus norvegicus [3]): 400 µM | Ki [11]: 6200 µM | Vmax (Rattus norvegicus [4]): 21% | Inactivation (Escherichia coli [12]): 36% | Vmax (Rattus norvegicus [6]): 9%

O=C(CI)NCCCCNc1ncnc2c1ncn2[C@@H]1O[C@H](COP(=O)(O)OP(=O)(O)OP(=O)(O)O)[C@@H](O)[C@H]1O
Inactivation [13]: 2%

Nc1ncnc2c1ncn2[C@@H]1O[C@H](COP(=O)(O)OP(=O)(O)OP(=O)(O)O)[C@@H](O)[C@H]1O [ADENOSINE TRIPHOSPHATE]
Km (Rattus norvegicus [2]): 90 µM | Vmax (Escherichia coli [14]): 100% | Km (Rattus norvegicus [3]): 90 µM | Vmax (Rattus norvegicus [4]): 100% | Km (Escherichia coli [15]): 60 µM | Vmax (Rattus norvegicus [6]): 100%

O=C(CI)NCCCCCC(=O)NCCCCNc1ncnc2c1ncn2[C@@H]1O[C@H](COP(=O)(O)OP(=O)(O)OP(=O)(O)O)[C@@H](O)[C@H]1O
Inactivation (Escherichia coli [16]): 5%

Nc1ncnc2c1nc(NCCCCCCNC(=O)CI)n2[C@@H]1O[C@H](COP(=O)(O)OP(=O)(O)OP(=O)(O)O)[C@@H](O)[C@H]1O
Ki [17]: 300 µM

O=C(CI)NCCCCCCCNc1ncnc2c1ncn2[C@@H]1O[C@H](COP(=O)(O)OP(=O)(O)OP(=O)(O)O)[C@@H](O)[C@H]1O
Inactivation (Escherichia coli [18]): 7% | Loss of inactivation (Rattus norvegicus [19]): 20%

CN(CCCN(C)C(=O)CCCCNc1ncnc2c1ncn2[C@@H]1O[C@H](COP(=O)(O)OP(=O)(O)OP(=O)(O)O)[C@@H](O)[C@H]1O)C(=O)CCCCNC(=O)OCc1ccccc1
Vmax (Escherichia coli [1]): 0%

CN(CCCCN(C)c1ncnc2c1ncn2[C@@H]1O[C@H](COP(=O)(O)OP(=O)(O)OP(=O)(O)O)[C@@H](O)[C@H]1O)C(=O)CCCCCCNC(=O)CI
Ki [17]: 1600 µM | Vmax (Escherichia coli [14]): 0% | Ki [11]: 2100 µM | Vmax (Rattus norvegicus [4]): 0% | Inactivation (Escherichia coli [20]): 2% | Vmax (Rattus norvegicus [6]): 0%

CN(CCCN(C)C(=O)CCCNc1ncnc2c1ncn2[C@@H]1O[C@H](COP(=O)(O)OP(=O)(O)OP(=O)(O)O)[C@@H](O)[C@H]1O)C(=O)CCCNC(=O)CI
Inactivation (Escherichia coli [21]): 0%

CC(=O)NCCCCCCCCNc1ncnc2c1ncn2C1O[C@H](COP(=O)(O)O)[C@@H](O)[C@H]1O (stereo partly drawn)
Loss of inactivation [22]: 0%

NCCCCCNc1ncnc2c1ncn2C1O[C@H](COP(=O)(O)OP(=O)(O)OP(=O)(O)O)[C@@H](O)[C@H]1O (stereo partly drawn)
Vmax (Escherichia coli [1]): 0%

O=C(CI)NCCNc1ncnc2c1ncn2[C@@H]1O[C@H](COP(=O)(O)OP(=O)(O)OP(=O)(O)O)[C@@H](O)[C@H]1O
Km (Rattus norvegicus [2]): 1600 µM | Km (Rattus norvegicus [3]): 400 µM | Vmax (Rattus norvegicus [4]): 5% | Ki [23]: 5900 µM | Vmax (Rattus norvegicus [6]): 2%

CN(CCCCCCN(C)c1ncnc2c1ncn2[C@@H]1O[C@H](COP(=O)(O)OP(=O)(O)OP(=O)(O)O)[C@@H](O)[C@H]1O)C(=O)CCCCCNC(=O)CI
Ki [17]: 1900 µM | Ki [11]: 2400 µM | Vmax (Rattus norvegicus [4]): 0% | Inactivation [24]: 1% | Vmax (Rattus norvegicus [6]): 0%

O=C(CI)NCCCCCCNc1ncnc2c1ncn2[C@@H]1O[C@H](COP(=O)(O)OP(=O)(O)OP(=O)(O)O)[C@@H](O)[C@H]1O
Loss of inactivation (Rattus norvegicus [25]): 8% | Inactivation (Escherichia coli [26]): 46% and 47% | Inactivation (Escherichia coli [27]): 25% | Inactivation (Escherichia coli [28]): 25%

O=C(CI)NCCCCCCCCNc1ncnc2c1ncn2C1O[C@H](CO)[C@@H](O)[C@H]1O (stereo partly drawn)
Loss of inactivation [29]: 30%

NCCCCCCNc1nc2c(N)ncnc2n1C1O[C@H](COP(=O)(O)OP(=O)(O)OP(=O)(O)O)[C@@H](O)[C@H]1O (stereo partly drawn)
Vmax (Escherichia coli [1]): 0%

CN(CCCCCCN(C)c1ncnc2c1ncn2[C@@H]1O[C@H](COP(=O)(O)OP(=O)(O)OP(=O)(O)O)[C@@H](O)[C@H]1O)C(=O)CCCCCCNC(=O)CI
Ki [17]: 1800 µM | Ki [11]: 2200 µM | Vmax (Rattus norvegicus [4]): 0% | Inactivation [24]: 0% | Vmax (Rattus norvegicus [6]): 0%
